# Measurements published in ChEMBL document CHEMBL5030522, “A Convenient Chemoenzymatic Preparation of Chimeric Macrocyclic Peptide Antibiotics with Potent Activity against Gram-Negative Pathogens” (2021).
# Numbered stars: 1 amine (or outer) side, 2 acyl side, 3 side chain; on linkers, the order of the positions; unused ones are H or OH. Bridge positions count the residues as written; N and C are the ends. Square brackets hold non-standard residues; d marks the D form. Peptide text beside a SMILES is read from it. I, II: the chains in the order shown. X1 = NC(=O)[C@H](Cc1cn(CCOCCOCCOCCC(=O)[*:2])nn1)N[*:1]; X2 = NC(=O)[C@H](Cc1cn(CC(=O)[*:2])nn1)N[*:1]; Tle = CC(C)(C)[C@H](N)C(=O)O; dDab = NCC[C@@H](N)C(=O)O; hSer = N[C@@H](CCO)C(=O)O; Dab = NCC[C@H](N)C(=O)O
# Columns and labels:
# Type in all cases: functional
# Escherichia coli [1] = assay: Antibacterial activity against Escherichia coli ATCC 35218 assessed as inhibition of bacterial growth after 16 hrs by broth microdilution method
# In short: (§1)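 MIC per CLSI broth microdilution. Strains streaked from glycerol stocks on blood agar, 16 h at 37 °C. Single colonies inoculated into cation-adjusted Mueller-Hinton broth (10 mg L–1 Mg2+, 25 mg L–1 Ca2+). Peptides serially diluted in this broth with 0.002% (v/v) final polysorbate-80 in polypropylene plates. Inoculum 5 × 10^5 CFU mL–1. Plates sealed, 16 h at 37 °C, growth scored visually. MIC in μg/mL, triplicates on two separate days.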
# Escherichia coli [2] = assay: Antibacterial activity against Escherichia coli producing MCR1 assessed as inhibition of bacterial growth after 16 hrs by broth microdilution method; in short: as §1
# Pseudomonas aeruginosa [3] = assay: Antibacterial activity against Pseudomonas aeruginosa M-120 assessed as inhibition of bacterial growth after 16 hrs by broth microdilution method; in short: as §1
# Klebsiella pneumoniae [4] = assay: Antibacterial activity against Klebsiella pneumoniae ATCC 11228 assessed as inhibition of bacterial growth after 16 hrs by broth microdilution method; in short: as §1
# Escherichia coli [5] = assay: Antibacterial activity against Escherichia coli producing MCR2 assessed as inhibition of bacterial growth after 16 hrs by broth microdilution method; in short: as §1
# Pseudomonas aeruginosa [6] = assay: Antibacterial activity against Pseudomonas aeruginosa producing NDM1 assessed as inhibition of bacterial growth after 16 hrs by broth microdilution method
# In short: (§2)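 CLSI broth microdilution. Strains grown from glycerol stocks on blood agar 16 h at 37 °C; colonies used to inoculate CAMHB containing 10 mg L–1 Mg2+ and 25 mg L–1 Ca2+. Peptides dissolved in CAMHB with 0.002% (v/v) final polysorbate-80, serially diluted in polypropylene plates; inoculum 5 × 10^5 CFU mL–1. Sealed, 16 h at 37 °C, growth scored visually. MIC in μg/mL; three or more measurements on multiple days.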
# Acinetobacter baumannii [7] = assay: Antibacterial activity against multidrug-resistant Acinetobacter baumannii assessed as inhibition of bacterial growth after 16 hrs by broth microdilution method; in short: as §2
# Acinetobacter baumannii [8] = assay: Antibacterial activity against Acinetobacter baumannii NRZ 00687 producing NDM2 assessed as inhibition of bacterial growth after 16 hrs by broth microdilution method; in short: as §1
# Pseudomonas aeruginosa [9] = assay: Antibacterial activity against Pseudomonas aeruginosa ATCC 27853 assessed as inhibition of bacterial growth after 16 hrs by broth microdilution method; in short: as §1
# Staphylococcus aureus = assay: Antibacterial activity against methicillin resistant Staphylococcus aureus USA300 by measuring MIC after 16 hrs by broth microdilution method; in short: as §2
# Acinetobacter baumannii [10] = assay: Antibacterial activity against Acinetobacter baumannii ATCC 9955 assessed as inhibition of bacterial growth after 16 hrs by broth microdilution method; in short: as §1
# Pseudomonas aeruginosa [11] = assay: Antibacterial activity against Pseudomonas aeruginosa NRZ 08418 producing NDM1 assessed as inhibition of bacterial growth after 16 hrs by broth microdilution method; in short: as §1
# Escherichia coli [12] = assay: Antibacterial activity against Escherichia coli producing NDM1 assessed as inhibition of bacterial growth after 16 hrs by broth microdilution method; in short: as §2
# Klebsiella pneumoniae [13] = assay: Antibacterial activity against Klebsiella pneumoniae producing NDM1 assessed as inhibition of bacterial growth after 16 hrs by broth microdilution method; in short: as §1
# Escherichia coli [14] = assay: Antibacterial activity against Escherichia coli producing MCR3 assessed as inhibition of bacterial growth after 16 hrs by broth microdilution method; in short: as §1
SMILES,MIC (Escherichia coli [1]) [µg/mL],MIC (Escherichia coli [2]) [µg/mL],MIC (Pseudomonas aeruginosa [3]) [µg/mL],MIC (Klebsiella pneumoniae [4]) [µg/mL],MIC (Escherichia coli [5]) [µg/mL],MIC (Pseudomonas aeruginosa [6]) [µg/mL],MIC (Acinetobacter baumannii [7]) [µg/mL],MIC (Acinetobacter baumannii [8]) [µg/mL],MIC (Pseudomonas aeruginosa [9]) [µg/mL],MIC (Staphylococcus aureus) [µg/mL],MIC (Acinetobacter baumannii [10]) [µg/mL],MIC (Pseudomonas aeruginosa [11]) [µg/mL],MIC (Escherichia coli [12]) [µg/mL],MIC (Klebsiella pneumoniae [13]) [µg/mL],MIC (Escherichia coli [14]) [µg/mL]
CC(C)C[C@@H]1NC(=O)[C@@H](CC(C)C)NC(=O)[C@H](CCN)NC(=O)[C@@H](NC(=O)[C@H](CCN)NC(=O)[C@@H](NC(=O)CCOCCOCCOCCn2cc(C[C@H](NC(=O)CC[C@@H]3NC(=O)[C@H](CCN)NC(=O)[C@H](Cc4ccc(O)cc4)NC(=O)[C@H]([C@@H](C)O)NC(=O)[C@H](C(C)C)NC(=O)[C@@H]4CCCN4C(=O)[C@@H](C)NC(=O)[C@H](CO)NC(=O)[C@H](C)NC(=O)[C@H](C(C)(C)C)NC(=O)[C@H](CCO)NC(=O)[C@H](Cc4c[nH]c5ccccc45)NC(=O)[C@H](CCO)NC(=O)[C@@H](CCN)NC3=O)C(N)=O)nn2)[C@@H](C)O)CCNC(=O)[C@H]([C@@H](C)O)NC(=O)[C@H](CCN)NC(=O)[C@H](CCN)NC1=O (I: cyclo([dDab][hSer]W[hSer][Tle]AS[dA]PVTY[Dab]E) / II: T[Dab][Dab][Dab][dL]L[Dab][Dab]T; linker I:14-II:N via X1; lactam II:3-II:C),2,16,8,8,16,4,4,2,4,> 64,8,–,–,–,–
CC(C)[C@@H]1NC(=O)[C@@H]2CCCN2C(=O)[C@@H](C)NC(=O)[C@H](CO)NC(=O)[C@H](C)NC(=O)[C@H](C(C)(C)C)NC(=O)[C@H](CCO)NC(=O)[C@H](Cc2c[nH]c3ccccc23)NC(=O)[C@H](CCO)NC(=O)[C@@H](CCN)NC(=O)[C@H](CCC(N)=O)NC(=O)[C@H](CCN)NC(=O)[C@H](Cc2ccc(O)cc2)NC(=O)[C@H]([C@@H](C)O)NC1=O (cyclo([dDab][hSer]W[hSer][Tle]AS[dA]PVTY[Dab]Q)),–,–,–,–,–,–,–,–,–,> 64,–,–,–,–,–
CC(C)C[C@@H]1NC(=O)[C@@H](CC(C)C)NC(=O)[C@H](CCN)NC(=O)[C@@H](NC(=O)[C@H](CCN)NC(=O)[C@@H](NC(=O)[C@H](CCN)NC(=O)CC[C@@H]2NC(=O)[C@H](CCN)NC(=O)[C@H](Cc3ccc(O)cc3)NC(=O)[C@H]([C@@H](C)O)NC(=O)[C@H](C(C)C)NC(=O)[C@@H]3CCCN3C(=O)[C@@H](C)NC(=O)[C@H](CO)NC(=O)[C@H](C)NC(=O)[C@H](C(C)(C)C)NC(=O)[C@H](CCO)NC(=O)[C@H](Cc3c[nH]c4ccccc34)NC(=O)[C@H](CCO)NC(=O)[C@@H](CCN)NC2=O)[C@@H](C)O)CCNC(=O)[C@H]([C@@H](C)O)NC(=O)[C@H](CCN)NC(=O)[C@H](CCN)NC1=O (I: cyclo([dDab][hSer]W[hSer][Tle]AS[dA]PVTY[Dab]E) / II: [Dab]T[Dab][Dab][Dab][dL]L[Dab][Dab]T; amide I:14-II:N; lactam II:4-II:C),0.2,0.2,–,–,0.2,0.4,0.2,–,–,> 6.4,0.2,0.8,0.1,0.8,0.2
CC(C)C[C@@H]1NC(=O)[C@@H](CC(C)C)NC(=O)[C@H](CCN)NC(=O)[C@@H](NC(=O)Cn2cc(C[C@H](NC(=O)CC[C@@H]3NC(=O)[C@H](CCN)NC(=O)[C@H](Cc4ccc(O)cc4)NC(=O)[C@H]([C@@H](C)O)NC(=O)[C@H](C(C)C)NC(=O)[C@@H]4CCCN4C(=O)[C@@H](C)NC(=O)[C@H](CO)NC(=O)[C@H](C)NC(=O)[C@H](C(C)(C)C)NC(=O)[C@H](CCO)NC(=O)[C@H](Cc4c[nH]c5ccccc45)NC(=O)[C@H](CCO)NC(=O)[C@@H](CCN)NC3=O)C(N)=O)nn2)CCNC(=O)[C@H]([C@@H](C)O)NC(=O)[C@H](CCN)NC(=O)[C@H](CCN)NC1=O (I: cyclo([dDab][hSer]W[hSer][Tle]AS[dA]PVTY[Dab]E) / II: [Dab][Dab][dL]L[Dab][Dab]T; linker I:14-II:N via X2; lactam II:1-II:C),–,–,64,16,32,32,32,64,64,> 64,64,64,–,–,64
